Measurements taken from ChEMBL document CHEMBL4613269, “2-((4-Arylpiperazin-1-yl)methyl)benzonitrile Derivatives as Orally Available Inhibitors of Hepatitis C Virus with a Novel Mechanism of Action” (J Med Chem, 2020).
Active and inactive are the calls of the source. No cut-off for these calls is given here.

Columns and labels:
[1] = Cmax in beagle dog at 5 mg/kg, iv measured after 0.08 to 72 hrs post dose by LC-MS/MS analysis; type: ADME, organism-based, Canis lupus familiaris; design: dose 5 mg/kg, route intravenous; details: in vivo
Method in brief: (§1)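 Single dose to fasted (12 h) animals: oral gavage 15 mg/kg as suspension in 0.5% CMC-Na, or iv 5 mg/kg dissolved in citric acid buffer pH 5.0 with 2.5% DMSO. Jugular vein blood on heparin at 0.08 (iv only) to 72 h. Plasma assayed by LC-MS/MS; parameters from noncompartmental analysis.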

[2] = Selectivity index, ratio of CC50 for cytotoxicity in African green monkey Vero cells to EC50 for Antiviral activity against Coxsackievirus B3 infected in Vero cells; type: toxicity, cell-based; details: read-out: Ratio CC50/EC50
[3] = Cytotoxicity in African green monkey Vero cells assessed as reduction in cell viability; type: cell-based; details: chlorocebus sabaeus
[4] = Tmax in beagle dog at 15 mg/kg, po measured after 0.08 to 72 hrs post dose by LC-MS/MS analysis; type: ADME, organism-based, Canis lupus familiaris; details: in vivo
Hepatitis C virus [5] = experiment: Synergistic antiviral activity against HCV infected in human Huh7.5 cells assessed as reduction in HCV core protein level by measuring (q) value at 0.1 uM in presence of 0.016 nM daclatasvir incubated for 72 hrs by Western blot assay based Webb method relative to control; type: functional, Hepacivirus hominis
Method in brief: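 Huh7.5 cells in 6-well plates were infected with HCV in the presence of 0.1 μM test compound combined with simeprevir 0.025 μM, sofosbuvir 0.1 μM or daclatasvir 0.016 nM. Western blot at 72 h gave HCV core protein relative to actin, normalized to control. q calculated by Webb's method (q<1 antagonism, =1 addition, >1 synergy); over 3 independent experiments.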

[6] = Selectivity index, ratio of CC50 for cytotoxicity in human Huh7.5 cells assessed as reduction in cell viability incubated for 96 hrs by MTT assay to EC50 antiviral activity against HCV J6/JFH/JC1 infected in human Huh7.5 cells assessed as reduction in viral RNA levels incubated for 72 hrs by qRT-PCR analysis; type: toxicity, cell-based; details: read-out: Ratio CC50/EC50
Method in brief: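 Selectivity index = CC50/EC50. CC50: Huh7.5 cells seeded at 3×10^4/cm², medium with compound added at 24 h, MTT read at 96 h. EC50: HCVcc-infected Huh7.5 cells treated for 72 h, HCV RNA by qRT-PCR normalised to GAPDH. Serial 1:5 dilutions in eight steps, Reed & Muench calculation, means ± SD of three independent experiments.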

[7] = Clearance in beagle dog at 15 mg/kg, po measured after 0.08 to 72 hrs post dose by LC-MS/MS analysis; type: ADME, organism-based, Canis lupus familiaris; details: in vivo; method in brief: as §1
[8] = Toxicity in Kunming mouse assessed as effect on body weight at 250 to 1000 mg/kg dosed via single oral gavage and measured on day 7 post treatment; type: organism-based; details: in vivo
Method in brief: (§2)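 Kunming mice, 4 groups of n = 6 (3 male, 3 female). Fasted from 12 h before to 1 h after dosing. Single oral gavage of 250, 500 or 1000 mg/kg suspended in 0.5% CMC-Na, or vehicle alone. Followed for 7 days: survival, body weight before and at day 7. Day-7 blood taken for AST, ALT, urea nitrogen and creatinine.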

[9] = Drug level in Sprague-Dawley rat at 5 mg/kg, iv measured after 24 hrs post dose by LC-MS/MS analysis; type: ADME, organism-based; details: in vivo, read-out: Drug uptake; method in brief: as §1
[10] = Toxicity in Kunming mouse assessed as effect on ALT level at 250 to 1000 mg/kg dosed via single oral gavage and measured on day 7 post treatment; type: organism-based; details: in vivo; method in brief: as §2
[11] = Toxicity in Kunming mouse at 250 to 1000 mg/kg dosed via single oral gavage and measured on day 7 post treatment; type: organism-based; details: in vivo; method in brief: as §2
[12] = AUC (0 to 72 hrs) in Sprague-Dawley rat at 15 mg/kg, po measured after 0.08 to 72 hrs post dose by LC-MS/MS analysis; type: ADME, organism-based; design: dose 15 mg/kg, time < 72 hr, route oral; details: in vivo; method in brief: as §1
Hepatitis C virus [13] = experiment: Antiviral activity against HCV GS4.3 infected in human Huh7.5 cells assessed as […] at 0.008 to 1 uM simultaneously treated with viral infection and measured after 72 hrs by Western blot assay; type: functional, organism-based; details: Hepacivirus hominis
[14] = Toxicity in Kunming mouse assessed as effect on blood urea nitrogen level at 250 to 1000 mg/kg dosed via single oral gavage and measured on day 7 post treatment; type: organism-based; details: in vivo; method in brief: as §2
Influenza A virus = experiment: Antiviral activity against influenza A virus H3N2/95-359 infected in MDCK cells assessed as reduction in virus-induced cytopathic effect incubated for 48 hrs by Reed-Muench method; type: functional, organism-based; details: H3N2/95-359, MDCK
[15] = Apparent Volume of distribution in Sprague-Dawley rat at 5 mg/kg, iv measured after 0.08 to 72 hrs post dose by LC-MS/MS analysis; type: ADME, organism-based; details: in vivo, read-out: Vz; method in brief: as §1
[16] = Half life in Sprague-Dawley rat at 15 mg/kg, po measured after 0.08 to 72 hrs post dose by LC-MS/MS analysis; type: ADME, organism-based; details: in vivo; method in brief: as §1
[17] = Clearance in Sprague-Dawley rat at 15 mg/kg, po measured after 0.08 to 72 hrs post dose by LC-MS/MS analysis; type: ADME, organism-based; details: in vivo; method in brief: as §1
Hepatitis C virus [18] = experiment: Antiviral activity against HCV expressing NS3 D168V mutant by qRT-PCR analysis based by Reed-Muench method; type: functional, organism-based, Hepacivirus hominis
Method in brief: (§3)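 Huh7.5 cells seeded at 3×10^4/cm², infected 24 h later with wild-type or mutant HCV stock while compound or solvent was added at the same time. Intracellular HCV RNA measured by qRT-PCR at 72 h, normalised to GAPDH, 2^-ΔCT method. EC50 by Reed & Muench from eight-step 1:5 serial dilutions, triplicate wells.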

[19] = Drug level in beagle dog at 5 mg/kg, iv measured after 24 hrs post dose by LC-MS/MS analysis; type: ADME, organism-based, Canis lupus familiaris; details: in vivo, read-out: Drug uptake; method in brief: as §1
Hepatitis C virus [20] = experiment: Antiviral activity against HCV with glycoprotein E1 F291V mutant infected in human Huh7.5 cells assessed as reduction in viral RNA levels incubated for 72 hrs by qRT-PCR analysis; type: functional, organism-based, Hepacivirus hominis; method in brief: as §3

SMILES: CN(C)CCN(C)c1ccc(C#N)c(CN2CCN(c3ccc(Cl)cc3)CC2)c1
- Cmax [1]: 532 ng/mL
- selectivity ratio [2]: 3
- CC50 [3]: 22.2 µM
- Tmax [4]: 3 h
- Ratio (Hepatitis C virus [5]): 1.27
- selectivity ratio [6]: 671
- CL/F [7]: 200 mL/min/kg
- Activity [8]: Non-Toxic
- concentration at 24 h [9]: 77 ng/mL
- Activity [10]: Non-Toxic
- MTD at 7 day [11]: > 1000 mg/kg
- AUC(0-t) at 72 h [12]: 9590 ng·h/mL
- Activity (Hepatitis C virus [13]): Active
- Activity [14]: Non-Toxic
- EC50 (Influenza A virus): > 2.47 µM
- Vd [15]: 20.1 L/kg
- half-life [16]: 12.8 h
- CL/F [17]: 37.4 mL/min/kg
- EC50 (Hepatitis C virus [18]): 0.03 µM
- concentration at 24 h [19]: 6.16 ng/mL
- EC50 (Hepatitis C virus [20]): 0.12 µM
